In experiment [1] the test system is NCI-H1975. The experiment is described as follows: Antimigratory activity in human NCI-H1975 cells expressing EGFR L858R/T790M mutant at 300 to 500 nM measured after 24 hrs by wound healing assay. Particulars: dose 300-500 nM. It is filed as functional, cell-based. A digest of the protocol: (§1)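 H1975 cells seeded in 24-well plates, scratched at confluence with a pipette tip 24 h later and washed three times with PBS. Then incubated with degrader at 300 or 500 nM. Six photos per well taken at set time points, and the uncovered wound area quantified.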

Experiment [2] deals with NCI-H1975. The experiment is described as follows: Inhibition of cell invasion in human NCI-H1975 cells expressing EGFR L858R/T790M mutant assessed at 500 nM measured after 42 hrs by transwell assay. Set-up: scale not given: the % may be the effect or the level left. Type of experiment: functional. The gist of the method:
(§2)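 GFP-expressing H1975 cells were trypsinised and resuspended in serum-free medium containing compound. Seeded into Matrigel-coated transwell inserts (8 µm pores) above RPMI 1640 full growth medium, at 37 °C and 5% CO₂. Invaded cells imaged by fluorescence microscopy in five random fields per insert and counted. Three independent repeats.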

Experiment [3] deals with NCI-H1975. The experiment is described as follows: Antimigratory activity in human NCI-H1975 cells expressing EGFR L858R/T790M mutant at 500 nM measured after 24 hrs by wound healing assay. Type of experiment: functional, cell-based. A digest of the protocol:
as §1

For the next experiment, the system named is PC-9. The experiment is described as follows: Antiproliferative activity against human PC-9 cells assessed as inhibition of cell growth measured after 72 hrs by CCK-8 assay. Type of experiment: functional, cell-based. The settings on record: PC-9, 72 h. A digest of the protocol: (§3)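 Cells seeded at 3000 cells/well in 96-well plates and treated with graded compound concentrations one day later for 72 h. CCK-8 was added for 1–4 h and absorbance read at 450 nm. Lung cancer lines were kept in RPMI 1640 with 10% fetal calf serum at 37 °C and 5% CO₂.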

The test system of experiment [4] is NCI-H1975. The experiment is described as follows: Inhibition of cell invasion in human NCI-H1975 cells expressing EGFR L858R/T790M mutant assessed at 500 nM measured after 18 hrs by transwell assay. It is filed as functional. Set-up: scale not given: the % may be the effect or the level left. The gist of the method: as §2
Experiment [5] deals with Protein cereblon/Epidermal growth factor receptor (Homo sapiens), P00533+Q96SW2 [L858R,T790M]. The experiment is described as follows: Protac activity at CRBN/EGFR L858R/T790M mutant in human NCI-H1975 cells assessed as induction of EGFR degradation measured after 48 hrs by Western blot assay. Type of experiment: cell-based. Particulars: dose 30-500 nM. The gist of the method:
(§4)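 Cells seeded at 1-3X10^5/well and treated one day later with compounds at the concentrations and times given. Lysed in RIPA buffer with protease inhibitors. 15 µg protein run on 8% SDS-PAGE, transferred to nitrocellulose, probed for EGFR or phospho-EGFR, ECL detection. Lung lines kept in RPMI 1640 with 10% fetal calf serum, 37 °C, 5% CO2. DC50 is an estimated value. Repeated more than 3 times.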

Experiment [6] shares this test system. The experiment in a line: Protac activity at CRBN/EGFR L858R/T790M mutant in human NCI-H1975 cells assessed as induction of EGFR degradation at 300 nM incubated for 24 hrs followed by compound washout and measured 72 hrs after drug removal by Western blot assay. Type of experiment: cell-based. A digest of the protocol:
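H1975 cells were treated with 300 nM PROTAC for 24 h. Medium was removed, cells were washed 3 times with PBS, and fresh RPMI 1640 with 10% fetal calf serum was added. Cells were harvested at time points up to 72 h after drug removal, and total EGFR was measured by Western blot.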
(In general: Immunoblotting shows a protein as a band on a membrane.)

The test system is the same in experiment [7]. The experiment is described as follows: Protac activity at CRBN/EGFR L858R/T790M mutant in human NCI-H1975 cells assessed as induction of EGFR degradation at 0.3 uM pre-incubated for 2 hrs in the presence of Bafilomycin A1 and measured after 16 hrs by Western blot assay. It is filed as cell-based. Particulars: time 18.0 hrs.
Experiment [8] shares this test system. The experiment is described as follows: Protac activity at CRBN/EGFR L858R/T790M mutant in human NCI-H1975 cells assessed as induction of EGFR degradation at 30 to 500 nM by Western blot assay. Particulars: dose 30-500 nM, time 16-48 hrs, TDE = time-dependent effect. It is filed as cell-based.
Experiment [9] has the same test system. The experiment in a line: Protac activity at CRBN/EGFR L858R/T790M mutant in human NCI-H1975 cells assessed as increase in ratio of LC3B2 to LC3B1 under serum starvation condition at 0.3 uM measured after 16 hrs by Western blot assay. It is filed as cell-based. The gist of the method:
(§5)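 H1975 cells in RPMI 1640 with 10% serum. Autophagy was read by Western blot as the LC3B II/LC3B I ratio. Serum-free medium and rapamycin served as autophagy-inducing positive controls, and rapamycin was also combined with degrader. Where pretreatment applied, compounds were added for 2 h before a 16 h PROTAC treatment.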

For experiment [10] the test system is unchanged. The experiment is described as follows: Protac activity at CRBN/EGFR L858R/T790M mutant in human NCI-H1975 cells assessed as induction of EGFR degradation measured after 16 hrs by Western blot assay. It is filed as cell-based. A digest of the protocol:
as §4

Experiment [11] shares this test system. The experiment in a line: Protac activity at CRBN/EGFR L858R/T790M mutant in human NCI-H1975 cells assessed as increase in ratio of LC3B2 to LC3B1 at 30 to 300 nM preincubated for 2 hrs in presence of Rapamycin and measured after 16 hrs by Western blot assay. Type of experiment: cell-based. The settings on record: dose 30-300 nM, time 18.0 hrs. The gist of the method:
as §5

In experiment [12] the target is T1, Protein cereblon/Epidermal growth factor receptor (Homo sapiens, UniProt P00533+Q96SW2). The experiment is described as follows: Protac activity at CRBN/EGFR in human NCI-H1975 cells assessed as induction of EGFR degradation by Western blot assay. Type of experiment: cell-based.
In a further experiment the test system is HEK-293T. The experiment in a line: Cytotoxicity against human HEK293T cells assessed as inhibition of cell growth measured after 72 hrs by CCK-8 assay. It is filed as cell-based. A digest of the protocol:
as §3
On the technique in general: Tetrazolium dyes change colour on reduction, which living cells bring about.

Experiment [13] deals with NCI-H1975. The experiment is described as follows: Cell cycle arrest in human NCI-H1975 cells expressing EGFR L858R/T790M mutant assessed as increase of cell population in G0/G1 phase at […] measured after 48 hrs by RNaseA/propidium iodide staining based flow cytometry. Type of experiment: functional. The settings on record: dose lower 0.03 nM. A digest of the protocol: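 H1975 cells (1 × 10⁵/well, 6-well plates) treated one day after seeding at the indicated concentrations for 48 h. Washed in cold PBS, fixed in cold ethanol at −20 °C for over 24 h, then stained with PI/RNase for 30 min at 37 °C in the dark. Phase distribution measured by flow cytometry.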

The subject of experiment [14] is Protein cereblon/Epidermal growth factor receptor (Homo sapiens), P00533+Q96SW2 [L858R,T790M]. The experiment in a line: Protac activity at CRBN/EGFR L858R/T790M mutant in human NCI-H1975 cells assessed as induction of EGFR degradation at 30 nM measured after 16 hrs by Western blot assay. Type of experiment: cell-based. The gist of the method: as §4
For experiment [15], the target named is T1, Protein cereblon/Epidermal growth factor receptor. The experiment is described as follows: Protac activity at CRBN/EGFR in human PC-9 cells assessed as induction of EGFR degradation by Western blot assay relative to control. Type of experiment: cell-based. The gist of the method: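 PC9 cells (EGFR Ex19del) seeded at 1–3 × 10⁵/well in 12-well plates and treated the next day with graded degrader concentrations for 48 h. Lysed in RIPA buffer with protease inhibitors, 15 µg protein resolved on 8% SDS-PAGE, and EGFR detected by immunoblot with ECL. DC50 estimated from blots; experiments repeated more than 3 times.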

For experiment [16], the system named is Protein cereblon/Epidermal growth factor receptor (Homo sapiens), P00533+Q96SW2 [L858R,T790M]. The experiment in a line: Protac activity at CRBN/EGFR L858R/T790M mutant in human NCI-H1975 cells assessed as induction of EGFR degradation at 50 nM measured after 16 hrs by Western blot assay. Type of experiment: cell-based. A digest of the protocol: as §4

SMILES strings stand for the structures. Active and inactive are the calls of the source. No cut-off for these calls is given here. A value given as a limit tells only on which side of the number the result lay.

Experimental findings from ChEMBL document CHEMBL4825665, “Effective degradation of EGFRL858R+T790M mutant proteins by CRBN-based PROTACs through both proteosome and autophagy/lysosome degradation systems” (Eur J Med Chem, 2021) are described below.

The IC50 is the concentration needed to halve the response being measured. Usually DC50 stands for the concentration giving 50% degradation.

Take `C=CC(=O)Nc1cc2c(Nc3ccc(F)c(Cl)c3)ncnc2cc1OCCCN1CCN(C(=O)CCCCCCNc2cccc3c2C(=O)N(C2CCC(=O)NC2=O)C3=O)CC1` (stereo not given): the outcome (with NCI-H1975 [1]; in the experiment on NCI-H1975 [3]; in [6]; in experiment [9]; in experiment [10]; in experiment [11]) was Active. The outcome (with NCI-H1975 [13]; in experiment [14]) was Active. Moreover, the Activity with NCI-H1975 [2] was 40%; with NCI-H1975 [4] it was 38%; in [5], “Dose-Dependent Effect”; in experiment [8] it was “Tde”. The figures for the IC50 in the experiment with PC-9 and with HEK-293T were 3.94 nM and over 10000 nM, respectively. Besides, in experiment [7], the result was inactive. Further, the DC50 in experiment [12] is under 30 nM.
Take `C=CC(=O)Nc1cc2c(Nc3ccc(F)c(Cl)c3)ncnc2cc1OCCCN1CCN(C(=O)CCCCCNc2cccc3c2C(=O)N(C2CCC(=O)NC2=O)C3=O)CC1` (stereo not given): the result (in the experiment on NCI-H1975 [3]; in experiment [16]; in experiment [6]; in experiment [9]; in experiment [10]; in experiment [11]) was Active. Besides, the result in the experiment with NCI-H1975 [13] was Active. Besides, the values for the IC50 in the experiment with PC-9 and in the experiment on HEK-293T were 2.6 nM and over 10000 nM, respectively. For the same compound, the %max in experiment [15] turned out to be 40%. In addition, the Activity entry is “Dose-Dependent Effect” in experiment [5] and “Tde” in experiment [8]. In addition, the outcome in experiment [7] was inactive. Besides, the DC50 in experiment [12] was determined as 30 nM.
